Laboratory results published in ChEMBL document CHEMBL1127053, “3,4-Dimethyl-4-(3-hydroxyphenyl)piperidines: opioid antagonists with potent anorectant activity” (J Med Chem, 1993).
pKi: −log10 of the molar value.

Legend:
Rattus norvegicus = assay: Tested for concentration required to reduce the food consumption by 20 % subcutaneously; assay type: functional
Summary of the method: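 Obese Zucker rats, 3-4 months old, trained to eat only 8 am-4 pm. Groups of 4 (2 male, 2 female), with one saline control group daily. Compound in saline with 10% DMSO, given sc on 3 consecutive days, typical doses 5.0-0.08 mg/kg (0.02-20 in some cases). Intake measured over the first 4 h. ED20 from regression of the linear portion of the dose-response curve.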

[1] = biological target: Kappa-type opioid receptor (Cavia porcellus, UniProt P41144); assay: Binding affinity towards kappa opioid receptor by displacement of [3H]EKC in guinea pig cortical tissue
Kappa-type opioid receptor, sequence (P41144 whole entry): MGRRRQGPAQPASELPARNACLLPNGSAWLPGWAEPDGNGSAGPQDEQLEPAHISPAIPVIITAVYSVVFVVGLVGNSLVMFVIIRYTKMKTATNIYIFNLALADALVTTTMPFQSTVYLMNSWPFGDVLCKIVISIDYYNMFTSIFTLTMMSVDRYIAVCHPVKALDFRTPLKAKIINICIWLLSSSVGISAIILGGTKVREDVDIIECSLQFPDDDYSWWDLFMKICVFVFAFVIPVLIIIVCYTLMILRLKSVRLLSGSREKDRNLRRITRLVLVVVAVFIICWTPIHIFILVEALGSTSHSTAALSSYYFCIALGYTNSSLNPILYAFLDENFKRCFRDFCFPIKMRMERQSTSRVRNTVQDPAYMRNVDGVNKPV
Summary of the method: (§1)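 Radioligand displacement. Kappa: [3H]EKC, guinea pig cortex, with fentanyl and DADL added to block mu/delta binding. Delta: [3H]DADL, rat brain homogenate.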

[2] = biological target: Kappa-type opioid receptor (Mus musculus) (UniProt P33534); assay: Antagonist activity towards U50 488 induced kappa opioid receptor by mouse writhing assay at 2.5 mg/kg subcutaneously; assay type: functional, organism-based; design: dose 2.5 mg/kg
Kappa-type opioid receptor (Mus musculus), sequence (P33534 whole entry): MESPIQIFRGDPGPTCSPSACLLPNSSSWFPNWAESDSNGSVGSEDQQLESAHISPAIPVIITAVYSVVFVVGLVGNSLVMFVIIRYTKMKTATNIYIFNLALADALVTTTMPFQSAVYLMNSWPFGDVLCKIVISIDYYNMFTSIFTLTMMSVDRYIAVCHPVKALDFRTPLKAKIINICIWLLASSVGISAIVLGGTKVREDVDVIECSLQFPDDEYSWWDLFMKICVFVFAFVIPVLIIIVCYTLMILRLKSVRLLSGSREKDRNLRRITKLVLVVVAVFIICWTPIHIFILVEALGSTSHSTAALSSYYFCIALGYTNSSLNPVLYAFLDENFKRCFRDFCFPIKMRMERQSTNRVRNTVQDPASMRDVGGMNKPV
Summary of the method: (§2)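 Mouse acetic acid writhing: 0.6% acetic acid ip, writhes counted for 10 min starting 5 min after injection. 5 mice/point, ≥5 doses varied 2-fold, each mouse used once. AD50 = antagonist dose reducing agonist-induced writhing inhibition to 50%.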

[3] = biological target: Kappa-type opioid receptor (Rattus norvegicus) (UniProt P34975); assay: Antagonism of bremazocine induced kappa receptor diuresis in rats at a concentration of 0.08 mg/kg subcutaneously; assay type: functional, organism-based; design: dose 0.08 mg/kg
Kappa-type opioid receptor (Rattus norvegicus), sequence (P34975 whole entry): as the sequence (P33534 whole entry) above, with D11E, S17A, S51P, A308V counted along it
Summary of the method: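 Male Long-Evans hooded rats (350-500 g), reused no more than twice weekly. Bremazocine 0.08 mg/kg sc, test antagonist sc on the opposite side without delay. Rats housed in metabolism cages; urine volume recorded at 2 and 5 h. 3 rats/dose, doses varied 2-fold. AD50 = dose reducing cumulative 5-h induced urination by 50%.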

[4] = biological target: Mu-type opioid receptor (Mus musculus) (UniProt P42866); assay: Antagonistic activity towards morphine induced mu-opioid receptor by mouse writhing assay at 1.25 mg/kg subcutaneously; assay type: functional, organism-based; design: dose 1.25 mg/kg
Mu-type opioid receptor (Mus musculus), sequence (P42866 whole entry): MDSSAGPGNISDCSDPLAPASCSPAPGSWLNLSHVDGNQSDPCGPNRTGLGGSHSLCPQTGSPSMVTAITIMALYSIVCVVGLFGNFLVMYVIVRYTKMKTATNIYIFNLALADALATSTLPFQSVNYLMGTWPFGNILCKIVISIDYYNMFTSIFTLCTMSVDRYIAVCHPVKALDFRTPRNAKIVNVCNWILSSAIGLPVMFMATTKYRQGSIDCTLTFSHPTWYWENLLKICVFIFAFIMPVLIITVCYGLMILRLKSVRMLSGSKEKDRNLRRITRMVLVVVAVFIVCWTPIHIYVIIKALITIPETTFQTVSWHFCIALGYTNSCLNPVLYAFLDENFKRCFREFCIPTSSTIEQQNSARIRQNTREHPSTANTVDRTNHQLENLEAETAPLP
Summary of the method: as §2, with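 “injection. Agonist (morphine 1.25 mg/kg or U50,488 2.5 mg/kg) and antagonist given sc 20 min before acid.” for “injection.”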

Mu-type opioid receptor = Mu-type opioid receptor (Rattus norvegicus, UniProt P33535); assay: Binding affinity towards mu-opioid receptor by the displacement of [3H]Nal in rat brain homogenates; assay type: tissue-based
Mu-type opioid receptor, sequence (P33535 whole entry): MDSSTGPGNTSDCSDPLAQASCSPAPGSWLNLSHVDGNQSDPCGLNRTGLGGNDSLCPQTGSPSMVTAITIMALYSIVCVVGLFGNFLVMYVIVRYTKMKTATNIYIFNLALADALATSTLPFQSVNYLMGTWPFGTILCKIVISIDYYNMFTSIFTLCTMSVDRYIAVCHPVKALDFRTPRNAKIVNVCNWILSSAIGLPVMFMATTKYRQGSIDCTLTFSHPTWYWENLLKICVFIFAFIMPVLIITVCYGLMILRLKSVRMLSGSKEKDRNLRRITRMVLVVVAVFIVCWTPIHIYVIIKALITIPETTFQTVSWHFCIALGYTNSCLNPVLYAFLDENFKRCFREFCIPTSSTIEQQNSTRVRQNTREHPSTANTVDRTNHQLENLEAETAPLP

[5] = biological target: Kappa-type opioid receptor (Cavia porcellus) (UniProt P41144); assay: Binding affinity towards kappa-opioid receptor by displacement of [3H]EKC in guinea pig cortical tissue at 10 nM
Kappa-type opioid receptor (Cavia porcellus), sequence (P41144 whole entry): as the sequence (P41144 whole entry) above
Summary of the method: (§3)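 [3H]EKC binding to guinea pig cortical tissue, with fentanyl and DADL present to block mu and delta sites. Percent displacement measured at 10 and 100 nM test compound, run in triplicate.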

[6] = biological target: Kappa-type opioid receptor (Cavia porcellus) (UniProt P41144); assay: Binding affinity towards kappa-opioid receptor by displacement of [3H]EKC in guinea pig cortical tissue at 100 nM; summary of the method: as §3
[7] = biological target: Delta-type opioid receptor (Rattus norvegicus, UniProt P33533); assay: Binding affinity towards delta-opioid receptor by displacement of [3H]DADL in rat brain homogenates; assay type: tissue-based; summary of the method: as §1
Delta-type opioid receptor, sequence (P33533 whole entry): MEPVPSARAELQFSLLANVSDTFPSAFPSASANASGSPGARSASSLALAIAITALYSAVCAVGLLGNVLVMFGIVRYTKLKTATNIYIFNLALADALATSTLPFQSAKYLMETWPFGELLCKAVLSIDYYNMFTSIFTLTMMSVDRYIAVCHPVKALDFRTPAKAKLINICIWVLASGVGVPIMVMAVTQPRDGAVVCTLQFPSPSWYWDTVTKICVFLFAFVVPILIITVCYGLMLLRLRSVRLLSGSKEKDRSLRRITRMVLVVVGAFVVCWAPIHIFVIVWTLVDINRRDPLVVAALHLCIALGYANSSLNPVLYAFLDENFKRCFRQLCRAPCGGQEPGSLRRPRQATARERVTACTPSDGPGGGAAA

[8] = Rattus norvegicus, sc, read-out: ED50

Compound `C[C@H]1CN(CC2CCCCC2)CC[C@@]1(C)c1cccc(O)c1` has an ED50 (Rattus norvegicus; [8]) greater than 20 mg/kg, a pKi [1] of 7.54 and an AD50 [2] of 0.47 mg/kg. It also gave an AD50 [3] of 4.6 mg/kg, an AD50 [4] of 1.1 mg/kg and a pKi (Mu-type opioid receptor) of 7.77.

Work on `C=CCN1CC[C@]23c4c5ccc(O)c4O[C@H]2C(=O)CC[C@@]3(O)[C@H]1C5` [NALOXONE] yielded an ED50 (Rattus norvegicus; [8]) of 1.2 mg/kg.

With `C[C@@H]1CN(CCCc2cccs2)CC[C@]1(C)c1cccc(O)c1` the ED50 (Rattus norvegicus; [8]) was 0.4 mg/kg, the AD50 [2] was 0.65 mg/kg and the AD50 [3] was 1.66 mg/kg. The AD50 [4] was 0.24 mg/kg.

Compound `CCCCCCN1CC[C@@](C)(c2cccc(O)c2)[C@@H](C)C1` (stereo in doubt; 16) has an ED50 (Rattus norvegicus) of 0.51 mg/kg.

For `CC(C)CCN1CC[C@@](C)(c2cccc(O)c2)[C@@H](C)C1`, the ED50 (Rattus norvegicus; [8]) was greater than 20 mg/kg, the pKi [1] was 7.15 and the AD50 [2] was 0.62 mg/kg. For the same compound, the AD50 [3] was 4.5 mg/kg, the AD50 [4] was 0.87 mg/kg and the pKi (Mu-type opioid receptor) was 7.49.

`C[C@H]1CN(CCC(O)c2ccccc2)CC[C@@]1(C)c1cccc(O)c1` (stereo partly specified) was tested, and the ED50 (Rattus norvegicus; [8]) was 0.5 mg/kg, the AD50 [2] was 0.92 mg/kg and the AD50 [3] was 2.5 mg/kg. It also gave an AD50 [4] of 0.05 mg/kg and a pKi (Mu-type opioid receptor) of 9.00.

For `C[C@H]1CN(CCCc2cccs2)CC[C@@]1(C)c1cccc(O)c1` (stereo in doubt; 29) [listing 1 of 2 here], the AD50 [3] was 1 mg/kg and the AD50 [4] was 0.22 mg/kg.

`CCCCCCN1CC[C@@](C)(c2cccc(O)c2)[C@@H](C)C1` (stereo in doubt; 37) showed an AD50 [2] of 0.22 mg/kg, an AD50 [3] of 0.86 mg/kg and an AD50 [4] of 0.26 mg/kg.

`CC(C)CCCCN1CC[C@@](C)(c2cccc(O)c2)[C@@H](C)C1` (stereo in doubt; 39) showed an ED50 (Rattus norvegicus) of 0.14 mg/kg, a pKi [1] of 8.72 and a pKi (Mu-type opioid receptor) of 9.05.

With `C[C@H]1CN(CCCc2cccs2)CC[C@@]1(C)c1cccc(O)c1` (stereo in doubt; 41) [listing 1 of 2 here] the AD50 [3] was 1.18 mg/kg.

Compound `C[C@@H]1CN(CC[C@H](O)C2CCCCC2)CC[C@]1(C)c1cccc(O)c1` has an ED50 (Rattus norvegicus; [8]) of 0.11 mg/kg, a pKi [1] of 8.19 and an AD50 [2] of 0.24 mg/kg. The AD50 [3] was 1.6 mg/kg and the AD50 [4] was 0.13 mg/kg.

`C[C@H]1CN(CCCc2cccs2)CC[C@@]1(C)c1cccc(O)c1` (stereo in doubt; 29) [listing 2 of 2 here] showed an ED50 (Rattus norvegicus; [8]) of 0.07 mg/kg.

With `CCCCCN1CC[C@@](C)(c2cccc(O)c2)[C@@H](C)C1` the ED50 (Rattus norvegicus; [8]) was 3.8 mg/kg, the Displacement [5] was 44% and the Displacement [6] was 78%. The AD50 [2] was 0.6 mg/kg.

Work on `C[C@H]1CN(CCC(O)c2cccs2)CC[C@@]1(C)c1cccc(O)c1` (stereo partly specified) yielded an ED50 (Rattus norvegicus; [8]) of 0.07 mg/kg.

`CCCCCCN1CC[C@](C)(c2cccc(O)c2)[C@H](C)C1` showed an ED50 (Rattus norvegicus; [8]) of 1.17 mg/kg, an AD50 [2] of 0.29 mg/kg and an AD50 [3] of 1.34 mg/kg. The AD50 [4] was 0.21 mg/kg and the pKi (Mu-type opioid receptor) was 8.25.

In the case of `C=C1CC[C@@]2(O)[C@H]3Cc4ccc(O)c5c4[C@@]2(CCN3CC2CC2)[C@H]1O5`, the ED50 (Rattus norvegicus; [8]) was 1.5 mg/kg, the pKi [7] was 8.47 and the pKi [1] was 8.70. The AD50 [2] was 0.14 mg/kg, the AD50 [3] was 0.99 mg/kg and the AD50 [4] was 0.02 mg/kg. For the same compound, the pKi (Mu-type opioid receptor) was 9.54.

`C[C@H]1CN(CCCc2cccs2)CC[C@@]1(C)c1cccc(O)c1` (stereo in doubt; 41) [listing 2 of 2 here] gave an ED50 (Rattus norvegicus) of 0.11 mg/kg and a pKi [7] of 7.99.

`C[C@H]1CN(CCCc2ccccc2)CC[C@@]1(C)c1cccc(O)c1` was tested, and the ED50 (Rattus norvegicus; [8]) was 1.3 mg/kg and the AD50 [2] was 5.3 mg/kg.

In the case of `C[C@H]1CN(CCC2C=CCC2)CC[C@@]1(C)c1cccc(O)c1` (stereo partly specified), the ED50 (Rattus norvegicus; [8]) was 0.44 mg/kg, the pKi [1] was 9.00 and the AD50 [2] was 0.12 mg/kg. The AD50 [3] was 1.4 mg/kg, the AD50 [4] was 0.11 mg/kg and the pKi (Mu-type opioid receptor) was 7.92.

For `CC(C)CCCN1CC[C@@](C)(c2cccc(O)c2)[C@@H](C)C1`, the ED50 (Rattus norvegicus; [8]) was 2.1 mg/kg, the pKi [1] was 8.02 and the AD50 [2] was 0.073 mg/kg. The AD50 [3] was 0.39 mg/kg, the AD50 [4] was 0.11 mg/kg and the pKi (Mu-type opioid receptor) was 9.54.
